ChEMBL document CHEMBL1124189, “2-(2-Aryl-2-oxoethylidene)-1,2,3,4-tetrahydropyridines. Novel isomers of 1,4-dihydropyridine calcium channel blockers” (J Med Chem, 1988)

Assays:
Rattus norvegicus [1] = test: Concentration required to produce 25% increase in intraventricular pressure(LV dp/dt); assay type: functional, Cardiac ventricle
Outline: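 Isolated perfused male rat heart (400–600 g; pentobarbital 50 mg/kg ip, heparin 2000 units ip), Krebs-Henseleit bicarbonate buffer at constant 70 mmHg, 37 °C, spontaneous beating; LV dP/dt expressed as percent change from control; concentration giving a 25% increase (or decrease) in LV dP/dt determined graphically, minimum two hearts.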

Rattus norvegicus [2] = species: Rattus norvegicus; test: Concentration required to produce 25% increase in coronary flow; assay type: functional
Outline: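 Langendorff isolated hearts from male rats (400–600 g), pentobarbital 50 mg/kg ip anesthesia, heparin 2000 units ip; retrograde aortic perfusion with modified Krebs-Henseleit bicarbonate buffer, about 15 mL/min for 2–3 min, then constant 70 mmHg pressure, 37 °C; spontaneously beating. Coronary flow taken as percent change from control; EC25 (25% increase) read graphically from at least two hearts.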

[3] = target: Voltage-gated L-type calcium channel (Rattus norvegicus, UniProt P22002+Q02485+P27732); test: Inhibition of [3H]nitrendipine binding to calcium channels in the rat brain.; assay type: tissue-based
Oryctolagus cuniculus = species: Oryctolagus cuniculus; test: The compound was tested for inhibition of potassium depolarized Rabbit aorta; assay type: functional

| SMILES | IC50 [3] [nM] | IC50 (Oryctolagus cuniculus) [µM] | EC25 (Rattus norvegicus [1]) [nM] | EC25 (Rattus norvegicus [2]) [nM] |
| --- | --- | --- | --- | --- |
| CCOC(=O)[C@@H]1C(C2=C(O)c3ccccc3CC2)=NC(C)=C(C#N)[C@H]1c1ccccc1C(F)(F)F | > 1000 | – | >1000 | 1000 |
| CCOC(=O)[C@@H]1/C(=C/C(=O)c2ccccc2)N=C(C)/C(=C(/O)OCC)[C@H]1c1ccccc1[N+](=O)[O-] | 31.1 | 17 | 2200 | 100 |
| CCOC(=O)C1=C(C)N=C(C2=C(O)c3ccccc3CC2)[C@@H](C(=O)OCC)[C@@H]1c1ccccc1C(F)(F)F | > 1000 | – | – | – |
| CCOC(=O)C1=C(C)N=C(/C=C(\O)c2ccccc2)[C@@H](C(=O)OCC)[C@@H]1c1ccccc1 | 912.8 | – | 500 | 200 |
| CCOC(=O)[C@@H]1/C(=C/C(=O)c2ccc(Cl)cc2)N=C(C)/C(=C(/O)OCC)[C@H]1c1ccccc1C(F)(F)F | 162.5 | – | <100 | <100 |
| CCOC(=O)[C@@H]1/C(=C/C(=O)c2ccccc2Cl)N=C(C)/C(=C(/O)OCC)[C@H]1c1ccccc1C(F)(F)F | > 1000 | – | – | – |
| CCOC(=O)[C@@H]1C(/C=C(\O)c2ccccc2)=NC(C)=C([N+](=O)[O-])[C@H]1c1ccccc1C(F)(F)F | 335.8 | – | >300 | 100 |
| CCOC(=O)[C@@H]1C(/C=C(\O)c2ccccc2)=NC2=C(C(=O)CCC2)[C@H]1c1ccccc1C(F)(F)F | > 1000 | – | 1500 | 1400 |
| CCOC(=O)[C@@H]1/C(=C/C(=O)c2ccccc2)N=C(C)/C(=C(/O)OCC)[C@H]1c1cccc(Cl)c1Cl | 27.7 | – | >300 | 200 |
| CCO/C(O)=C1C(C)=N/C(=C\C(=O)c2ccccc2)[C@@H](C(=O)c2ccccc2)[C@@H]\1c1ccccc1C(F)(F)F | 591.4 | – | 1200 | 380 |
| CCOC(=O)[C@@H]1/C(=C/C(=O)c2ccc(N(C)C)cc2)N=C(C)/C(=C(/O)OCC)[C@H]1c1ccccc1C(F)(F)F | 31.7 | 2.7 | >300 | 200 |
| CC1=C([N+](=O)[O-])[C@@H](c2ccccc2C(F)(F)F)[C@H](C(=O)c2ccccc2)C(/C=C(\O)c2ccccc2)=N1 | > 1000 | – | – | – |
| CCOC(=O)C1C(/C=C(\O)c2ccccc2)=NC(C)=C(C#N)C1c1ccccc1C(F)(F)F (configuration not stated) | 1021 | – | 3000 | 300 |
| COC(=O)C1=C(C)NC(C)=C(C(=O)OC)C1c1ccccc1[N+](=O)[O-] [NIFEDIPINE] | – | 0.2 | 300 | 10 |

Continued, in another order:

| IC50 [3] [nM] | IC50 (Oryctolagus cuniculus) [µM] | SMILES | EC25 (Rattus norvegicus [1]) [nM] | EC25 (Rattus norvegicus [2]) [nM] |
| --- | --- | --- | --- | --- |
| 149.6 | – | CCOC(=O)CC1=NC(C)=C(C#N)C(c2ccccc2C(F)(F)F)/C1=C(\O)OCC (configuration not stated) | – | – |
| 346.9 | – | CCOC(=O)C1=C(C)N=C(/C=C(\O)OCC)C(C(=O)OCC)C1c1ccccc1C(F)(F)F (configuration not stated) | >300 | <100 |
| 413.7 | – | CCOC(=O)[C@@H]1/C(=C/C(=O)c2ccc(C)cc2)N=C(C)/C(=C(/O)OCC)[C@H]1c1ccccc1C(F)(F)F | >300 | 130 |
| 296.9 | – | CCOC(=O)[C@@H]1/C(=C/C(=O)c2ccccc2)N=C(C)/C(=C(/O)OCC)[C@H]1c1ccccc1C(F)(F)F | >3000 | <100 |
| 25.5 | 3.1 | CCOC(=O)[C@@H]1/C(=C/C(=O)c2ccncc2)N=C(C)/C(=C(/O)OCC)[C@H]1c1ccccc1C(F)(F)F | >300 | 30 |
| 20 | – | CCOC(=O)CC1=C(C(=O)OCC)C(c2ccccc2C(F)(F)F)/C(=C(\O)OCC)C(C)=N1 (configuration not stated) | – | – |
| 116.7 | 150 | CCOC(=O)[C@@H]1/C(=C/C(=O)c2ccc(F)cc2)N=C(C)/C(=C(/O)OCC)[C@H]1c1ccccc1C(F)(F)F | >300 | 300 |
